Test results reported in ChEMBL document CHEMBL3232831, “Synthetic indole and melatonin derivatives exhibit antimalarial activity on the cell cycle of the human malaria parasite Plasmodium falciparum” (Eur J Med Chem, 2014).

Legend:
Plasmodium falciparum [1] = assay: Antiplasmodial activity against Plasmodium falciparum 3D7 infected in erythrocytes assessed as parasitemia level at 500 nM after 48 hrs by YOYO-1 staining-based flow cytometry relative to control; format: functional
Summary of the method: (§1)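 P. falciparum 3D7 in O+ human erythrocytes, RPMI-1640 with 10% O+ human serum, 92% N2/5% CO2/3% O2. Infected cells exposed 48 h at a single concentration. Then fixed in 2% paraformaldehyde/PBS for 24 h, permeabilized with 0.1% Triton X-100 and stained with 5 nM YOYO-1 for 30 min at 37 °C. Read on 10⁵ cells by flow cytometry. Parasitemia expressed versus solvent control; ≥3 independent experiments, one-way ANOVA with Dunnett's test.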

Plasmodium falciparum [2] = assay: Antiplasmodial activity against asynchronous culture of Plasmodium falciparum 3D7 infected in erythrocytes assessed as reduction of melatonin-induced increase in parasitemia level at 500 nM after 48 hrs by YOYO-1 staining-based flow cytometry (reference value: 23.5 +/- 6.8 %); format: functional; parameters: scale not given: the % may be the effect or the level left
Plasmodium falciparum [3] = assay: Antiplasmodial activity against Plasmodium falciparum 3D7 infected in erythrocytes assessed as parasitemia level at 100 nM after 48 hrs by YOYO-1 staining-based flow cytometry relative to control; format: functional; summary of the method: as §1
Plasmodium falciparum [4] = assay: Antiplasmodial activity against ring stage synchronized Plasmodium falciparum 3D7 infected in erythrocytes assessed as parasitemia level after 48 hrs by flow cytometry relative to control; format: functional, organism-based; conditions: 3D7, 48 h
Summary of the method: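 3D7 culture was synchronized (Lambros) and infected erythrocytes were dosed at ring stage with 10 concentrations from 5 nM to 100 μM for 48 h. Parasitemia was read by YOYO-1 flow cytometry as in the single-dose assay. IC50 was obtained from sigmoid dose–response fits; ≥3 independent experiments.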

Row | SMILES | Activity (Plasmodium falciparum [1]) | Activity (Plasmodium falciparum [2]) | Activity (Plasmodium falciparum [3]) | IC50 (Plasmodium falciparum [4])
1 | COC(=O)NCCc1c[nH]c2ccc(OC)cc12 | 10% | 14.5% | – | –
2 | COc1ccc2[nH]cc(CCNC(C)=O)c2c1 [MELATONIN] | – | 23.5% | 21.9% | –
3 | COC(=O)NCCc1c[nH]c2ccccc12 | 11.7% | 10.9% | – | –
4 | CC(=O)NCCc1c[nH]c2ccccc12 [NB-ACETYLTRYPTAMINE] | 12.9% | 11.3% | – | –
5 | CCCCCC(=O)NCCc1c[nH]c2ccccc12 | 6% | 6.9% | – | –
6 | COc1ccc2[nH]cc(CCNC(=O)c3ccccc3)c2c1 | 10.8% | 9.1% | – | 2.93 µM
7 | CCCC(=O)NCCc1c[nH]c2ccc(OC)cc12 | 8% | 8.8% | – | 19.2 µM
8 | C[C@H]1Cc2c([nH]c3cc(Cl)c(F)cc23)[C@@]2(N1)C(=O)Nc1ccc(Cl)cc12 [CIPARGAMIN] | – | – | – | 0.01 µM
9 | COc1ccc2[nH]cc(CCN)c2c1 [5-METHOXYTRYPTAMINE] | 19.7% | 14.1% | – | –
10 | CCCCCC(=O)NCCc1c[nH]c2ccc(OC)cc12 | 7.8% | 8.6% | – | 19.1 µM
11 | CCCC(=O)NCCc1c[nH]c2ccccc12 | 9.2% | 11% | – | –
